Drawing on ChEMBL document CHEMBL4390654, “Microwave-assisted solid-phase synthesis of antisense acpP peptide nucleic acid-peptide conjugates active against colistin- and tigecycline-resistant E. coli and K. pneumoniae” (Eur J Med Chem, 2019), this text covers MIC and hemolysis for 5 compounds.

For one series, the system named is Staphylococcus aureus. Description: Antibacterial activity against Staphylococcus aureus ATCC 29213 assessed as reduction in microbial growth incubated for 20 hrs. Format: functional. The conditions noted are these: ATCC 29213, 20 h. The procedure, abridged:
(§1)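 Broth microdilution MIC after a modified Hancock protocol for cationic peptides, in non-binding polystyrene plates. Inoculum ~2 × 10^5 CFU/mL in Mueller-Hinton broth with Mg²⁺ and Ca²⁺ at 4 mg/L each. Compounds dissolved in water, diluted in 0.01% acetic acid, 0.2% BSA (final), added as 10× aliquots. Covered plates incubated 20 h at 35 °C (± 2 °C) with shaking at 220 rpm. MIC read as lowest inhibiting concentration.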

Series [1] has as its system Escherichia coli. Put plainly: Antibacterial activity against multi-drug resistant Escherichia coli NMI 3898/15 assessed as reduction in microbial growth incubated for 20 hrs. Conditions: NMI 3898/15, 20 h. Type of series: functional. The procedure, abridged:
(§2)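 Broth microdilution MIC (modified Hancock protocol) in non-binding polystyrene plates. Inoculum ~2 × 10^5 CFU/mL in Mueller-Hinton broth with Mg²⁺ and Ca²⁺ at 4 mg/L each. Compounds dissolved in water, diluted in 0.01% acetic acid/0.2% BSA (final), added as 10× stocks. Covered plates incubated 20 h at 35 °C (± 2 °C) with 220 rpm circular shaking before MIC read.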

For series [2], the system named is Klebsiella pneumoniae. Put plainly: Antibacterial activity against multi-drug resistant Klebsiella pneumoniae NMI 3081/09 assessed as reduction in microbial growth incubated for 20 hrs. The conditions noted are these: NMI 3081/09, 20 h. Format: functional. The procedure, abridged: as §2
Series [3] can be described thus: Hemolytic activity against RBC (unknown origin) at 100 uM. Format: ADME, cell-based, Erythrocyte. Conditions: red blood cells (erythrocytes); read-out: Activity.
A further series relates to Pseudomonas aeruginosa. Description: Antibacterial activity against Pseudomonas aeruginosa PAO1 assessed as reduction in microbial growth incubated for 20 hrs. The conditions noted are these: PAO1, 20 h. Format: functional. The method, boiled down: as §1
Series [4] has as its system Escherichia coli. Description: Antibacterial activity against Escherichia coli ATCC 25922 assessed as reduction in microbial growth incubated for 20 hrs. Type of series: functional. Conditions: ATCC 25922, 20 h. The procedure, abridged: as §2
Series [5] deals with Escherichia coli. Description: Antibacterial activity against Escherichia coli lacking a functional SbmA assessed as reduction in microbial growth incubated for 20 hrs. The method, boiled down:
as §1

Series [6] has as its system Escherichia coli. Description: Antibacterial activity against multi-drug resistant Escherichia coli NMI 3548/14 assessed as reduction in microbial growth incubated for 20 hrs. Type of series: functional. Conditions: NMI 3548/14, 20 h. The procedure, abridged:
as §2

Series [7] relates to Klebsiella pneumoniae. Description: Antibacterial activity against multi-drug resistant Klebsiella pneumoniae NMI 2697/14 assessed as reduction in microbial growth incubated for 20 hrs. Type of series: functional. Conditions: NMI 2697/14, 20 h. The method, boiled down: as §2
Series [8] has as its system Klebsiella pneumoniae. Description: Antibacterial activity against Klebsiella pneumoniae ATCC 13883 assessed as reduction in microbial growth incubated for 20 hrs. Type of series: functional. Conditions: ATCC 13883, 20 h. The method, boiled down: as §1
Another series deals with Acinetobacter baumannii. Put plainly: Antibacterial activity against Acinetobacter baumannii ATCC 19606 assessed as reduction in microbial growth incubated for 20 hrs. Type of series: functional. Conditions: ATCC 19606 = CIP 70.34 = JCM 6841, 20 h. The procedure, abridged: as §1

Square brackets hold non-standard residues; d marks the D form. Peptide text beside a SMILES is read from it. * marks the point of attachment. X3 = CC[C@H](C)[C@@H](C(=O)*)N(C(=O)[C@H](CCCNC(=N)N)NC(=O)CCCCCNC(=O)[C@@H](N)CCCNC(=N)N)C(=O)[C@H](CCCNC(=N)N)NC(=O)CCCCCNC(=O)[C@@H](N)CCCNC(=N)N; Ahx = NCCCCCC(=O)O

As for `CC[C@H](C)[C@H](NC(=O)[C@H](CCCCN)NC(=O)[C@H]([C@@H](C)CC)N(C(=O)[C@H](CCCNC(=N)N)NC(=O)CCCCCNC(=O)[C@@H](N)CCCNC(=N)N)C(=O)[C@H](CCCNC(=N)N)NC(=O)CCCCCNC(=O)[C@@H](N)CCCNC(=N)N)C(=O)N[C@@H](CC(C)C)C(=O)N[C@@H](Cc1ccccc1)C(=O)N[C@@H](CCC(N)=O)C(=O)N[C@@H](CC(N)=O)C(=O)N[C@@H](CCCNC(=N)N)C(=O)N[C@@H](CCCNC(=N)N)C(=O)N[C@@H](CCSC)C(=O)N[C@@H](CCCCN)C(=O)N[C@@H](Cc1c[nH]c2ccccc12)C(=O)N[C@@H](CCCCN)C(=O)N[C@@H](CCCCN)C(=O)N[C@@H](CS)C(=O)N[C@H](C(=O)N[C@@H](CS)C(=O)N[C@@H](C)C(=O)N[C@H](C(=O)N[C@@H](C)C(=O)N[C@@H](CS)C(=O)N[C@H](C(=O)N[C@@H](CS)C(=O)N[C@H](C(N)=O)[C@@H](C)O)[C@@H](C)O)[C@@H](C)O)[C@@H](C)O` (X3-KILFQNRRMKWKKCTCATACTCT-NH2), the MIC (in general, the smallest concentration in the dilution series that meets the test's criterion for growth inhibition) with Staphylococcus aureus is over 64 µg/mL; with Escherichia coli [1] it was at least 64 µg/mL; with Klebsiella pneumoniae [2], over 64 µg/mL; with Pseudomonas aeruginosa, 32 µg/mL; in the series with Escherichia coli [4], 16 µg/mL; in the series on Escherichia coli [5] it was 16 µg/mL. Besides, the minimal inhibitory concentration (MIC) with Escherichia coli [6] was 32 µg/mL; in the series on Klebsiella pneumoniae [7], over 64 µg/mL; in the series on Klebsiella pneumoniae [8], 8 µg/mL; in the series on Acinetobacter baumannii it was 16 µg/mL. Moreover, in [3], the hemolysis at 100 µM is under 1%.

Take `CC[C@H](C)[C@H](NC(=O)[C@H](CCCCN)NC(=O)[C@H]([C@@H](C)CC)N(C(=O)[C@H](CCCNC(=N)N)NC(=O)CCCCCNC(=O)[C@@H](N)CCCNC(=N)N)C(=O)[C@H](CCCNC(=N)N)NC(=O)CCCCCNC(=O)[C@@H](N)CCCNC(=N)N)C(=O)N[C@@H](CC(C)C)C(=O)N[C@@H](Cc1ccccc1)C(=O)N[C@@H](CCC(N)=O)C(=O)N[C@@H](CC(N)=O)C(=O)N[C@@H](CCCNC(=N)N)C(=O)N[C@@H](CCCNC(=N)N)C(=O)N[C@@H](CCSC)C(=O)N[C@@H](CCCCN)C(=O)N[C@@H](Cc1c[nH]c2ccccc12)C(=O)N[C@@H](CCCCN)C(=O)N[C@@H](CCCCN)C(=O)N[C@@H](CSC1CC(=O)N(CCC(=O)NCCOCCOC(=O)N[C@@H](CS)C(=O)N[C@H](C(=O)N[C@@H](CS)C(=O)N[C@@H](C)C(=O)N[C@H](C(=O)N[C@@H](C)C(=O)N[C@@H](CS)C(=O)N[C@H](C(=O)N[C@@H](CS)C(=O)N[C@H](C(N)=O)[C@@H](C)O)[C@@H](C)O)[C@@H](C)O)[C@@H](C)O)C1=O)C(N)=O` (stereo not given in full): the MIC was over 64 µg/mL in the series on Staphylococcus aureus; 32 to 64 µg/mL with Escherichia coli [1]; over 64 µg/mL in the series with Klebsiella pneumoniae [2]; 32 to 64 µg/mL with Pseudomonas aeruginosa; 8 µg/mL in the series with Escherichia coli [4]; 8 to 16 µg/mL in the series on Escherichia coli [5]. In addition, the MIC was 16 to 32 µg/mL in the series on Escherichia coli [6], over 64 µg/mL in the series with Klebsiella pneumoniae [7], 2 to 4 µg/mL in the series on Klebsiella pneumoniae [8] and 16 µg/mL in the series on Acinetobacter baumannii. The hemolysis at 100 µM in series [3] is under 1%.

With `CC[C@@H](C)[C@@H](NC(=O)[C@H]1CCCN1C(=O)[C@@H](CCCNC(=N)N)NC(=O)[C@H]1CCCN1C(=O)[C@@H](Cc1cnc[nH]1)NC(=O)[C@@H](CO)NC(=O)[C@H](NC(=O)[C@H]1CCCN1C(=O)[C@@H](CCCNC(=N)N)NC(=O)[C@H]1CCCN1C(=O)[C@@H](CO)NC(=O)[C@@H](Cc1ccc(O)cc1)NC(=O)[C@H]1CCCN1C(=O)[C@@H](CCCNC(=N)N)NC(=O)[C@H]1CCCN1C(=O)[C@@H](CCCNC(=N)N)NC(=O)CCCCCNC(=O)[C@H](N)CCCNC(=N)N)[C@H](C)O)C(=O)N[C@H](CCCNC(=N)N)C(=O)N[C@@H](C(=O)N[C@H](CSC1CC(=O)N(CCC(=O)NCCOCCOC(=O)N[C@H](CS)C(=O)N[C@@H](C(=O)N[C@H](CS)C(=O)N[C@H](C)C(=O)N[C@@H](C(=O)N[C@H](C)C(=O)N[C@H](CS)C(=O)N[C@@H](C(=O)N[C@H](CS)C(=O)N[C@@H](C(N)=O)[C@H](C)O)[C@H](C)O)[C@H](C)O)[C@H](C)O)C1=O)C(N)=O)C(C)C` (stereo not given in full), the MIC was over 64 µg/mL with Staphylococcus aureus; 32 to 64 µg/mL in the series on Escherichia coli [1]; 64 µg/mL with Klebsiella pneumoniae [2]; over 64 µg/mL in the series on Pseudomonas aeruginosa; 32 µg/mL with Escherichia coli [4]; 64 µg/mL in the series on Escherichia coli [5]. Further, the MIC was 32 µg/mL in the series on Escherichia coli [6], at least 64 µg/mL with Klebsiella pneumoniae [7], 8 to 16 µg/mL with Klebsiella pneumoniae [8] and 64 µg/mL in the series on Acinetobacter baumannii. For the same compound, the hemolysis at 100 µM in series [3] is under 1%.

Take `CC[C@H](C)[C@H](NC(=O)[C@@H]1CCCN1C(=O)[C@H](CCCNC(=N)N)NC(=O)[C@@H]1CCCN1C(=O)[C@H](Cc1cnc[nH]1)NC(=O)[C@H](CO)NC(=O)[C@@H](NC(=O)[C@@H]1CCCN1C(=O)[C@H](CCCNC(=N)N)NC(=O)[C@@H]1CCCN1C(=O)[C@H](CO)NC(=O)[C@H](Cc1ccc(O)cc1)NC(=O)[C@@H]1CCCN1C(=O)[C@H](CCCNC(=N)N)NC(=O)[C@@H]1CCCN1C(=O)[C@H](CCCNC(=N)N)NC(=O)CCCCCNC(=O)[C@@H](N)CCCNC(=N)N)[C@@H](C)O)C(=O)N[C@@H](CCCNC(=N)N)C(=O)N[C@H](C(=O)N[C@@H](CS)C(=O)N[C@H](C(=O)N[C@@H](CS)C(=O)N[C@H](C(=O)N[C@H](C(=O)N[C@@H](C)C(=O)N[C@@H](CS)C(=O)N[C@@H](C)C(=O)N[C@@H](CS)C(=O)N[C@H](C(N)=O)[C@@H](C)O)[C@@H](C)O)[C@@H](C)O)[C@@H](C)O)C(C)C` (H-R[Ahx]RPRPYSPRPTSHPRPIRVCTCTTACACT-NH2): the MIC with Staphylococcus aureus was over 64 µg/mL; with Escherichia coli [1], over 64 µg/mL; in the series with Klebsiella pneumoniae [2], 8 to 16 µg/mL; in the series with Pseudomonas aeruginosa, over 64 µg/mL; in the series on Escherichia coli [4], over 64 µg/mL; in the series on Escherichia coli [5], over 64 µg/mL. The MIC in the series with Escherichia coli [6] was over 64 µg/mL; in the series on Klebsiella pneumoniae [7], over 64 µg/mL; in the series with Klebsiella pneumoniae [8] it was 64 µg/mL; in the series with Acinetobacter baumannii it was over 64 µg/mL. In addition, the hemolysis at 100 µM in series [3] was under 1%.

For the compound `CC[C@H](C)[C@H](NC(=O)[C@@H]1CCCN1C(=O)[C@H](CCCNC(=N)N)NC(=O)[C@@H]1CCCN1C(=O)[C@H](Cc1cnc[nH]1)NC(=O)[C@H](CO)NC(=O)[C@@H](NC(=O)[C@@H]1CCCN1C(=O)[C@H](CCCNC(=N)N)NC(=O)[C@@H]1CCCN1C(=O)[C@H](CO)NC(=O)[C@H](Cc1ccc(O)cc1)NC(=O)[C@@H]1CCCN1C(=O)[C@H](CCCNC(=N)N)NC(=O)[C@@H]1CCCN1C(=O)[C@H](CCCNC(=N)N)NC(=O)CCCCCNC(=O)[C@@H](N)CCCNC(=N)N)[C@@H](C)O)C(=O)N[C@@H](CCCNC(=N)N)C(=O)N[C@H](C(N)=O)C(C)C`, the MIC in the series on Staphylococcus aureus is over 64 µg/mL; in the series with Escherichia coli [1], 32 to 64 µg/mL; in the series on Klebsiella pneumoniae [2], over 64 µg/mL; with Pseudomonas aeruginosa, over 64 µg/mL; in the series with Escherichia coli [4], over 64 µg/mL; in the series on Escherichia coli [5], over 64 µg/mL. The MIC in the series with Escherichia coli [6] is 32 to 64 µg/mL; with Klebsiella pneumoniae [7], over 64 µg/mL; in the series with Klebsiella pneumoniae [8] it was over 64 µg/mL; with Acinetobacter baumannii, 64 µg/mL. In [3], the hemolysis at 100 µM was under 1%.
